Test system: MS2 coat protein
Assay: apparent Kd, MS2 coat protein; higher = weaker binding; RNA-MaP array; FMN 200 µM where present
Summary of the method: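 Stalled E. coli RNA polymerase produced the designs on Illumina sequencing-chip clusters. SNAP-549-labelled MS2 coat protein was added from 0.7 or 1.5 nM, doubling to 3 µM, without and then with constant ligand, in 100 mM Tris-HCl pH 7.5, 80 mM KCl, 4 mM MgCl2, BSA, DTT, yeast tRNA and Tween-20. The apparent Kd is the median of filtered per-cluster fits of green signal normalised to red-channel RNA signal and control-cluster median Fmax.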

[1] = designed as: ON switch for flavin mononucleotide, no ligand
[2] = ligand present: flavin mononucleotide, designed as: ON switch for flavin mononucleotide
[3] = designed as: OFF switch for flavin mononucleotide, no ligand
[4] = ligand present: flavin mononucleotide, designed as: OFF switch for flavin mononucleotide

Sequence | apparent Kd [1] [µM] | apparent Kd [2] [µM] | apparent Kd [3] [µM] | apparent Kd [4] [µM]
GGGUACAUCGGAGGAUAUCAUGUAAAUACAUGAGGAUCACCCAUGUCGAUGGAGACAUCGGAGAUUGAGAAGGCCGAUCUACCG | 0.213 | 0.00994 | – | –
GAUCAACAUGAGGAUCACCCAUGUGAGGAUAUGAUACUAUGUACUUCGGUACAUAGUAUCAGAAGGCAUAUUGA | – | – | 0.0548 | 0.0419
CAGUACUGAGGAUAUACAUGAGGAUCACCCAUGUAUCCAAGCUAGGAAACUAGCAAAUGUAGAAGGCAGUACUG | – | – | 0.0341 | 0.519
AAUUAUAUACAGAAGGAGUUAUAUUGAGUAUUACUAGGAUAUGUUCACAUGAGGAUCACCCAUGUCAUAUUGGGAUUUAUUAUA | – | – | 0.0216 | 0.0279
AUUGUGUGAGGAUAUUAGUAGUAAAUGAAUAAAAUUAUUACUGAGAAGGCACAUGAGGAUCACCCAUGUUCCUU | – | – | 0.0191 | 0.138
UUACGUCCCGUUUACAUGAGGAUCACCCAUGUCGAAAGAGCGUAGGAUAUGCUACCUAGUUGGUAGCAGAAGGAUGCAACGUCG | 0.0252 | 0.0375 | – | –
UCGAUGUAAGAGAAGGAGGACUUCAUGAGGAUCACCCAUGUGUUAGUACUUAGGAUAUUUGACAACAUGAGGAUCACCCAUGUC | 0.0643 | 0.0616 | – | –
UGAGUAGCGUAACAACGCACAUGAGGAUCACCCAUGUCUACACAGGAUAUGCGACGCUCCAGUUAGCAGAAGGGUGAACUCAAA | 0.0787 | 0.138 | – | –
UGUUGUAUUACAGGAUAUCUAGUAUUUUUAUAUAGAGAAGGGUAUUCACAUGAGGAUCACCCAUGUAUAUACGAGGAAGUUGUG | 0.0303 | 0.0322 | – | –
AAACACGGACAUGAGGAUCACCCAUGUGGCGAAAGCCUUGGGAGAAGGCCGAUAGCAAAGCUAUCGGAGGAUAUCCAUACCGUG | 0.0198 | 0.00772 | – | –
GCCAUCGCAUGAGGAUAUGGCACCGUUUCGGUGCCAGAAGGCAUGUCGAAUGACAUGAGGAUCACCCAUGUAGUUAAGAUGGCA | 0.48 | 0.0252 | – | –
GGAUAGGACAGAGGAUAUACGUGCUAGAGAUAAUAGCAAAAUUUCCUCACAUGAGGAUCACCCAUGUAGAAGGCUGUCCUAUCG | – | – | 0.0195 | 0.25
UACCUGAGGCAAAGCUUUAGGUAUACAUGAGGAUCACCCAUGUAGGAUAUGGUAGGCCUUGCUUACCAGAAGGACAUGUUAAUU | – | – | 0.0235 | 0.0761
UCGGCGCGAGGAUAUGCGGUUCCUCCCUCGGGCCGGAGCGUACAUGAGGAUCACCCAUGUAGAAGGCGCGCCGC | – | – | 0.0139 | 0.0151
AGAUGACAAUGUCAUCUUCAACGGACAUGAGGAUCACCCAUGUAGGAUAUGCUACUCAAAGAGUAGCAGAAGGACAUGUGUCUU | – | – | 0.0231 | 0.0852
GCCUCAAGUGAAGGAUAUACGAGGCCAAAUACAGUAGAAGGUCACAUGAGGAUCACCCAUGUCCCAAAGGGUGCGCAUGCGCUC | – | – | 0.0404 | 0.21
AGUUUUGUACAUGAGGAUCACCCAUGUUAAUAUGUGGUAGUCAGAAGGCAUUGUUAGAGUAUAUAUGAGGAUAUGAUUAGUCAG | 0.0583 | 0.0279 | – | –
UAAUUGUGAGGAUAUUCGUAGUUCUCGGAGACGAGAAUUACGGAGAAGGCACAUGAGGAUCACCCAUGUUCCUU | – | – | 0.0183 | 0.0961
GUUAGCGCAGGAUAUACAUGAGGAUCACCCAUGUCCUCAUGCGUUAAAGAGGUGAUCCGUAGAAGGGUGUAAAC | – | – | 0.18 | 0.25
GCUGACGAUGUAGGAUAUCAGUAUAAUAAAUACUGAGAAGGACAUGAGGAUCACCCAUGUAAUAAACGUCAGCAGAGGAAACUC | – | – | 0.0162 | 0.0226
ACAUGAGGAUCACCCAUGUACAUGGGUUUAAUUGUUUGUUACUAGGAUAUGUAUUUGAAUUUACAACAGAAGGAGUAUUAAUGU | – | – | 0.985 | 0.414
UGCCAGUUAGGAUAUGACUCGACAGACAUGAGGAUCACCCAUGUCCGAGUGUGUGUUUUUUCAGAAGGGACGGCCC | – | – | 0.0251 | 0.0304
CCCACGCAUGAGAAGGGACAGGCGUGCAAUUCGACAUGAGGAUCACCCAUGUCAGGAUAUCAGUUAAGGUGGGCAGAACCGAUG | – | – | 0.0154 | 0.0573
UUGCCUCAGAACAUGAGGAUCACCCAUGUGCUGCGGGCAACGUAGGAUAUGAUGGUAUGAUACCAUCAGAAGGAUGAUGGUACC | 0.00596 | 0.00533 | – | –
GUCACGUCAGGAUAUCUGAUGUCUAACUUCGGUUAGACAUCAGAGAAGGGACAUGAGGAUCACCCAUGUGACAG | – | – | 0.14 | 0.275
UUGGACGUCGUAGGAUAUGUAGGAUAUUCCUACAUGAGGAUCACCCAUGUUGACAUGGAAGCAGGACAGAAGGACGAUGUCCAU | 0.578 | 0.0143 | – | –
AAAACGGUAGGAUAUACAUGAGGAUCACCCAUGUUAAAUUUAAAAAUAAAAUUAAAAUGUAGAAGGACCAAAAA | – | – | 0.032 | 0.0323
UGGGUAAAUGUAGGAUAUUUAUAUUAAUAAUAUGGAGAAGGACAUGAGGAUCACCCAUGUACAGGGAAUUACCCAUUUCCUCUC | – | – | 0.94 | 0.877

Sequence | apparent Kd [1] [µM] | apparent Kd [2] [µM] | apparent Kd [3] [µM] | apparent Kd [4] [µM]
AAAUUUAACGAAGGAUAUGCUGACAUGAGGAUCACCCAUGUGUGCUUUGUGUUGCUGAAAUGGGAGCAGAAGGUCGUAUACAUA | – | – | – | 0.128
GGUCCAGCAUGAGGAUAUGGCACCUUAUUGGUGCCAGAAGGCAUGUCUAUAGACAUGAGGAUCACCCAUGUAAUAAAUUGGACC | – | 0.0432 | – | –
AGCCUAGCAGGAUAUGCCCGGGAUAACAUGAGGAUCACCCAUGUGACUGAUUGAUAUCCUGCAGAAGGGCUAGGGA | – | – | 0.0244 | 0.122
UUCGACGUCGUAGGAUAUGUAGGAUAUUCCUACAUGAGGAUCACCCAUGUUGACAUGGAAGAAGGACAGAAGGACGAUGUCCAU | 0.301 | 0.0064 | – | –
AAGAAACAUGAGGAUCACCCAUGUGAGGAUAUGCAAGAAAGAAAGAAAGAAAGAAGAAGCAGAAGGCACAAAGG | – | – | 0.0258 | 0.0497
AUGCUAGUGUGAGGAUAUCAACAUGAGGAUCACCCAUGUUGGAAGUACACGACAUGCGGUACAGGUGAGAAGGUACAUUAGCAU | – | – | 0.0274 | 0.0532
CUCGAGUCAAGGCUCGCGAGUACACAGGAUAUGAAAAGUCACAUGAGGAUCACCCAUGUCCAAAAUCAGAAGGGUGAGACUAAG | 0.764 | 0.223 | – | –
UUCACCUUAUUUUACAUGAGGAUCACCCAUGUUUUUUUUACGUAGGAUAUCGAUGCUUGUUUAUUCGAGAAGGACGAUGUAAGU | 0.0366 | 0.0324 | – | –
CUCGAGUUAGGAUAUCGAACGUAACAAGCGGAAACUCCCGCCGAGAAGGAACAUGAGGAUCACCCAUGUGAAAC | – | – | 0.0149 | 0.0183
CCGCGGCGUGCAGGAUAUGUUACGAUACCUCGGACAGAAGGGCACAUGAGGAUCACCCAUGUAAUAUAUAUGGAACAUAUAUAG | – | – | 0.0338 | 0.0533
UAGAUGGCUCAGGAUAUUUGCCAACUAACUCGCGAAGAAGGGAGCACAUGAGGAUCACCCAUGUGAUCGAACGG | – | – | 0.0188 | 0.0456
GACGCUAAAGGAUAUACAUGAGGAUCACCCAUGUUGAGGAAGGUUAGAUGAGGAGUAAGUAGAAGGUUAGGCGA | – | – | 0.038 | 0.0356
GGGUACAUCGAAGGAUAUCAUGUAAAUACAUGAGGAUCACCCAUGUCGAUGGAGACAUCGGAGAUUGAGAAGGCCGAUGUACCG | 0.338 | 0.0281 | – | –
AGCGGCGCGGACCACCGCAAAACCAGAAGGACAUGAGGAUCACCCAUGUAACAAAACAGGGCGGUGUAGGAUAUGGCAGACCCA | – | – | 0.0108 | 0.00916
UAUAUAUAGUAAGGAUAUGUAUAUAUUUUAUAAACAGAAGGUACUGACAUGAGGAUCACCCAUGUUUUAGUGUGGGCAUGUAGA | – | – | 0.0721 | 0.109
GUCGGGUCUCACGCGUCGGUCCACAUGAGGAUCACCCAUGUCAAGGAUAUAGCGUCUUCCGGGCGUUAGAAGGUGACCAUUGGC | – | – | 0.0346 | 0.0481
UUCUUCUGAGGAUAUACAUAGAUUUACAUGAGGAUCACCCAUGUUCCUCUAUGUAUAAAUGUAGAAGGCAGAAGUU | – | – | 0.0169 | 0.0912
AGAUGGCGAGGAUAUACAUGAGGAUCACCCAUGUGAAGAUAAAUAGUGAGGAAGAAAAGUAGAAGGCGCUGUCA | – | – | 0.0775 | 0.447
UUCAGCUCGUGAGGAUAUACAACACUGCUUCGGCAGUGUAUUAAGAUCACAUGAGGAUCACCCAUGUAGAAGGCACGAGCUGAU | – | – | 0.0148 | 0.29
GUGGCCCAGGCACAGGAUAUGUUUCUCGUAACAUGAGGAUCACCCAUGUGCCUAUGAGAUUUAAUGCAGAAGGGUGCACGCCACG | 0.135 | 0.0184 | – | –
CGAUUACGAGGAUAUUAUGGCCUCGACAUGAGGAUCACCCAUGUACAAACAUGAAUACCUUGAGAAGGCGUAGAGC | – | – | 0.0677 | 0.0673
CACUUGGCAGGAUAUGCAAUUUUAGACAUGAGGAUCACCCAUGUGAUCAUUCCAUAUUAUGCAGAAGGGCCUAAAC | – | – | 0.199 | 0.747
UAGUAUAAGGGCAUUAAACAUGAGGAUCACCCAUGUACGAUAGAGGAUAUGCAUUUCAGUUUAGAGUAGAAGGUUAGAGAAUUU | – | – | 0.0421 | 0.0429
GGAUAGGACAGAGGAUAUACGUGCUAGAGAUACUAGCAAAACUUCCUCACAUGAGGAUCACCCAUGUAGAAGGCUGUCCUAUCG | – | – | 0.0167 | 0.564
AAUAAACUCACAGGAUAUAGCAGAGGUCGCGUGAACUUACAGGCAACGAUGCUAGAAGGGUGACCACAUGAGGAUCACCCAUGU | 0.52 | 0.145 | – | –
AGAUGACAAAGUCAUCUCUGGCAGACAUGAGGAUCACCCAUGUAGGAUAUACUACUCAAAGAGUAGUAGAAGGACAUGUGUCUU | – | – | 0.0359 | 0.0994
UGUUACUAGUAAGGAUAUACUUGCGAUUAGCUUGUAGAAGGUACAGUCUUUUGUAUAACAUGUUUACAUGAGGAUCACCCAUGU | 0.0107 | 0.00869 | – | –

From the EternaBench riboswitch data
